Measured values taken from ChEMBL document CHEMBL1165965, “Synthesis and structure-activity relationships of 1,2,3,4-tetrahydropyrido[2,3-b]pyrazines as potent and selective inhibitors of the anaplastic lymphoma kinase” (Bioorg Med Chem, 2010).

biological target: ALK tyrosine kinase receptor (Homo sapiens, UniProt Q9UM73); test: Inhibition of ALK by time-resolved fluorescence assay
Summary of the method: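 Baculovirus-expressed ALK (30 ng/ml) on plates coated with GST–PLC-gamma substrate in TBS. Reaction ran 15 min at 37 °C. Europium-labeled anti-phosphotyrosine antibody was added for 1 h at 37 °C, then enhancement solution for 30 min, and TRF was read. IC50 came from a variable-slope sigmoidal fit of % inhibition vs log concentration.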

Sequence of ALK tyrosine kinase receptor (Q9UM73 whole entry): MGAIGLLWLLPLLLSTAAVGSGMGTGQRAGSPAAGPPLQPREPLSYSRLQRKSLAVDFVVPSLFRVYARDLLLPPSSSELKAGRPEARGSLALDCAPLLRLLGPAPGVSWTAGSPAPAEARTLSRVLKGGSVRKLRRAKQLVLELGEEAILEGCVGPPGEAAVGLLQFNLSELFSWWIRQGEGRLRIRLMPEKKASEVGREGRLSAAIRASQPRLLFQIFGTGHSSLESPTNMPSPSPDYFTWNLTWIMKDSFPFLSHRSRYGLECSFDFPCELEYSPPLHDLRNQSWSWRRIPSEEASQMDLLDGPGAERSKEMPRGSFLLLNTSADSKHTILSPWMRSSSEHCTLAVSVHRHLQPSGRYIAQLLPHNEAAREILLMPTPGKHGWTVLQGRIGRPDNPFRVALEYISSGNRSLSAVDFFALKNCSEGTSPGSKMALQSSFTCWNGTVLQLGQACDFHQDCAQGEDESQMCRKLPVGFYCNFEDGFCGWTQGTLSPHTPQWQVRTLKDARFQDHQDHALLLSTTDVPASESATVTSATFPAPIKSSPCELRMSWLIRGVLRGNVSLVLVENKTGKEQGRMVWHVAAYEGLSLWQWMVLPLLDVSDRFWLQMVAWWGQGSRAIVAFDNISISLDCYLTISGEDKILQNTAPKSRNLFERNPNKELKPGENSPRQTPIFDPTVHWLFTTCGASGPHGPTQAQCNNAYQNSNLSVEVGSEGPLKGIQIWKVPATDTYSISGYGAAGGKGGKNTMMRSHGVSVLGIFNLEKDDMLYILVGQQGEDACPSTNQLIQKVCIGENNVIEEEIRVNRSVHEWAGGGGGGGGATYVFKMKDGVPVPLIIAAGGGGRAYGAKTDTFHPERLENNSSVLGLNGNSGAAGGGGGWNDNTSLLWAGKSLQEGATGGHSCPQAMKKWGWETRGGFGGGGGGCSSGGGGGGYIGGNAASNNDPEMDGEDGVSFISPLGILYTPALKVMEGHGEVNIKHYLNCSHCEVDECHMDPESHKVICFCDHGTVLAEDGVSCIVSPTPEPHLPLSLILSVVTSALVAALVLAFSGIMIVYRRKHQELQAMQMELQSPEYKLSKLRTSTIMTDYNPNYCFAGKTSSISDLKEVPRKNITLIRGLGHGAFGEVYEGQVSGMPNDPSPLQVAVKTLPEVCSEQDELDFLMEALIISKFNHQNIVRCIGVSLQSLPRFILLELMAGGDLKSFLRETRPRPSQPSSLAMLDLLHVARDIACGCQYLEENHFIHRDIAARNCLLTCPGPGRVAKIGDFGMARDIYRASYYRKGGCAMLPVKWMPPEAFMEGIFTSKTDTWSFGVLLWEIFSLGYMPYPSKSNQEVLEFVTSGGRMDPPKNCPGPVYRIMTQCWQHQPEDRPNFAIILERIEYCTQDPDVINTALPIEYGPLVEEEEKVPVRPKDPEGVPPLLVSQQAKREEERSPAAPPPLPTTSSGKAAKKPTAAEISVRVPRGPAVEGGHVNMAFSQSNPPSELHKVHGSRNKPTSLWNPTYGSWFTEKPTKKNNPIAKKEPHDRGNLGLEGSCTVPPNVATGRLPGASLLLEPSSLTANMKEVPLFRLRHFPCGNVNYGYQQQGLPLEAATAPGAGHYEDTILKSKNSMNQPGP

IC50 [µM] | Compound
> 3 | CCOC(=O)c1ccc(-c2cnc3c(c2)N(Cc2cc(Cl)ccc2C(F)(F)F)CCN3)cc1
0.145 | O=C1CNc2ncc(-c3ccc(C(=O)N4CCC[C@H]4CN4CCCC4)cc3)cc2N1Cc1cc(F)ccc1F
0.256 | O=C(c1ccc(-c2cnc3c(c2)N(Cc2ccccc2)CCN3)cc1)N1CCC[C@H]1CN1CCCC1
> 10 | CN1CCN(c2ccc(-c3cnc4c(c3)C(Oc3c(F)ccc(F)c3Cl)CCN4)cn2)CC1 (stereo not drawn)
0.027 | O=C(c1ccc(-c2cnc3c(c2)N(Cc2c(Cl)cccc2Cl)CCN3)cc1)N1CCC[C@H]1CN1CCCC1
0.015 | O=C(c1ccc(-c2cnc3c(c2)N(Cc2cc(F)ccc2F)CCN3)cc1)N1CCC[C@H]1CN1CCCC1
> 10 | O=C1CNc2ncc(-c3ccc(C(=O)N4CCC[C@H]4CN4CCCC4)cc3)cc2N1Cc1ccccc1

Second part, the compound before the results:

Compound | IC50 [µM]
CN1CCN(c2ccc(-c3cnc4c(c3)N(Cc3cc(Cl)ccc3Cl)CCN4C)cn2)CC1 | > 3
CN1CCN(c2ccc(-c3cnc4c(c3)C(Cc3cc(F)ccc3F)CCN4)cn2)CC1 (stereo not drawn) | 1.54
CN1CCN(c2ccc(-c3cnc4c(c3)N(Cc3c(Cl)cccc3C(F)(F)F)CCN4)cn2)CC1 | 0.506
CN1CCN(c2ccc(-c3cnc4c(c3)N(S(=O)(=O)c3cc(F)ccc3F)CCN4)cn2)CC1 | 0.465
CN1CCN(c2ccc(-c3cnc4c(c3)N(C(=O)Cc3cc(F)ccc3F)CCN4)cn2)CC1 | > 10
O=C1CNc2ncc(-c3ccc(C(=O)N4CCC[C@H]4CN4CCCC4)cc3)cc2N1Cc1c(Cl)cccc1Cl | 0.278
